ChEMBL document CHEMBL1133522, “Chiral resolution, pharmacological characterization, and receptor docking of the noncompetitive mGlu1 receptor antagonist (+/-)-2-hydroxyimino- 1a, 2-dihydro-1H-7-oxacyclopropa[b]naphthalene-7a-carboxylic acid ethyl ester” (J Med Chem, 2000)

Key:
[1] = biological target: T1, Metabotropic glutamate receptor 1 (Homo sapiens, UniProt Q13255); assay: Inhibition of Quisqualate-Induced PI Hydrolysis measured in CHO Metabotropic glutamate receptor 1 Expressing Cells; assay type: functional
Method in brief: (§1)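 Human mGlu1b receptor, cloned and stably expressed in CHO cells. Inhibition of quisqualate-stimulated phosphoinositol hydrolysis. Each data point is a triplicate measurement from at least three independent experiments, given as mean ± SEM. Four-parameter logistic fit of concentration–response curves gives IC50 with 95% confidence intervals. Highest concentration tested was 30 µM, or 100 µM where solubility allowed.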
Target sequence in this assay (Q13255 whole entry): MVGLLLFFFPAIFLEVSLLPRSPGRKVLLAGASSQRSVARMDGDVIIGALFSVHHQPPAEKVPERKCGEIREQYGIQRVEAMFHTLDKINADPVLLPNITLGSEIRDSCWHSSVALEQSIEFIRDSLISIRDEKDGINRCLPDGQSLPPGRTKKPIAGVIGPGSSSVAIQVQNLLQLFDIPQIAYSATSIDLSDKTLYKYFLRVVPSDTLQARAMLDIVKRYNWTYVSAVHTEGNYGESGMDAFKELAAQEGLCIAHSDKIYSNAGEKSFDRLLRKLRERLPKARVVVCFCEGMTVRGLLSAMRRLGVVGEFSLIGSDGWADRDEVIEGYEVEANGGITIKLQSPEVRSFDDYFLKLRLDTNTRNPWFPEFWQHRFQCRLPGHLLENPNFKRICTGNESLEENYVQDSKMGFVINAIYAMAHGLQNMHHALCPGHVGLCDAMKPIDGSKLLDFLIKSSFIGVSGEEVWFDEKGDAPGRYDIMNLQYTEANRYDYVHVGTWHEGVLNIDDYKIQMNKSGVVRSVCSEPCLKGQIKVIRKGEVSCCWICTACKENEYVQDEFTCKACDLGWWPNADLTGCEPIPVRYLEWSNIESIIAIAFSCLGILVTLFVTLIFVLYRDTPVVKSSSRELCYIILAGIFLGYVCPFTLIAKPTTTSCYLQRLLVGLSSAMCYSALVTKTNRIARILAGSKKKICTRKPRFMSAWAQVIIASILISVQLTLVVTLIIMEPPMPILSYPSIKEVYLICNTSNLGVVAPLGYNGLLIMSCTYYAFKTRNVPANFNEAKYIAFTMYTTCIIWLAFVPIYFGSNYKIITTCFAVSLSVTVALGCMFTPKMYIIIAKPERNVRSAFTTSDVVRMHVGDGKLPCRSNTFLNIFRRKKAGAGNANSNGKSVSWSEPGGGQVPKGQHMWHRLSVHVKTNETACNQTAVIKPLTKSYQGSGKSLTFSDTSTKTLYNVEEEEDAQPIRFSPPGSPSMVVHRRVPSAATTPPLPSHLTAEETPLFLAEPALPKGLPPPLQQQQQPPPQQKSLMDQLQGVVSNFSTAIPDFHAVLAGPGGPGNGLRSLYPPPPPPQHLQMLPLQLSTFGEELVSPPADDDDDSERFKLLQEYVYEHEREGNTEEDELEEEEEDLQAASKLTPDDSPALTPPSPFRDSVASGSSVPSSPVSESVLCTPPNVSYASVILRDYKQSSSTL

[2] = biological target: T1, Metabotropic glutamate receptor 1; assay: Inhibition of Quisqualate-Induced PI Hydrolysis measured in CHO Metabotropic glutamate receptor 1 Expressing Cells at a concentration of 30 uM; ne means No effect; assay type: functional; method in brief: as §1
Target sequence in this assay (Q13255 whole entry): as above

[3] = biological target: T1, Metabotropic glutamate receptor 1; conditions: CHO; 100 uM
Target sequence in this assay (Q13255 19-1194 limits assumed): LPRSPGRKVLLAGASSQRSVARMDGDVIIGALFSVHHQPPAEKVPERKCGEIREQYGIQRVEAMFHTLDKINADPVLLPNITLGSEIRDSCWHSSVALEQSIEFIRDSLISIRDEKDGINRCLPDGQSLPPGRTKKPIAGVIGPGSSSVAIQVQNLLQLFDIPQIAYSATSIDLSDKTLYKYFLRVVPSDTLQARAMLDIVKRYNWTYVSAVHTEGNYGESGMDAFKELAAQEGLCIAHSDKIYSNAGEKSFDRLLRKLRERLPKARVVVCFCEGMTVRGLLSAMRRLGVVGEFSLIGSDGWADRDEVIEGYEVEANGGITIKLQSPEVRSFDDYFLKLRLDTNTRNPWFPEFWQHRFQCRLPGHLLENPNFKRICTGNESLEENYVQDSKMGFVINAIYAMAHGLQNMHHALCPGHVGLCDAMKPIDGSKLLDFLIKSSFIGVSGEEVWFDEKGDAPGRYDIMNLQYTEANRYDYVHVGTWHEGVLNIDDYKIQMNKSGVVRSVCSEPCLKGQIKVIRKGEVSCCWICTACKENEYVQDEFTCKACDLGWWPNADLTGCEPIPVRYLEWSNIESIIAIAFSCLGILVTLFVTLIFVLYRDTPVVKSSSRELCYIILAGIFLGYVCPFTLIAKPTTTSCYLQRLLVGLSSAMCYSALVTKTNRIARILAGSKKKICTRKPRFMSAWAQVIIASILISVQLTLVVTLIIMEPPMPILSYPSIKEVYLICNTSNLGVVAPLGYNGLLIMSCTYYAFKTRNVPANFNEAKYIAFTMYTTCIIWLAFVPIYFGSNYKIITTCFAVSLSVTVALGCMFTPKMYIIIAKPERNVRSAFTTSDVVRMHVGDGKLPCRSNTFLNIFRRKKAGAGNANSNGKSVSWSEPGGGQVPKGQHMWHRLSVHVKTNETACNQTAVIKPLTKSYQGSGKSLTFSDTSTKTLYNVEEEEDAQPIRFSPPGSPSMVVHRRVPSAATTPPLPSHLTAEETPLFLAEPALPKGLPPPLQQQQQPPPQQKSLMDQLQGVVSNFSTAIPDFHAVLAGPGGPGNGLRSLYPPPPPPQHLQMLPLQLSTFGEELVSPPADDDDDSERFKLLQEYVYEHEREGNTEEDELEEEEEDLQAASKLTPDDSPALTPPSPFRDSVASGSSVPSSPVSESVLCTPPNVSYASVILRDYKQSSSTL

Structure (SMILES)	IC50 [1] [nM]	IC50 [2]	inhibition [3] [%]
CCOC(=O)C12CC1/C(=N\O)c1ccccc1O2 (racemic)	3400		
CCOC(=O)[C@@]12CC1/C(=N\O)c1ccccc1O2 (stereo partly drawn)		Not Active	53
COC(=O)[C@@H](Cc1ccccc1)NC(=O)[C@@]12C[C@@H]1/C(=N\O)c1ccccc1O2		Not Active	
COC(=O)[C@H](Cc1ccccc1)NC(=O)C12CC1/C(=N\O)c1ccccc1O2 (mixture of isomers)	1200		
COC(=O)[C@@H](Cc1ccccc1)NC(=O)C12CC1/C(=N\O)c1ccccc1O2 (mixture of isomers)	1400		
COC(=O)[C@H](Cc1ccccc1)NC(=O)[C@]12C[C@H]1/C(=N\O)c1ccccc1O2	430		
CCOC(=O)[C@]12C[C@H]1/C(=N\O)c1ccccc1O2	1500		
